From PubChem
Compounds with a hit are over-represented: about 5.1% of the library has one in this group of screens.
STAT3 blocker: inhibitors of IL-6 induced STAT3 signaling. U3A cells, IL-6 STAT3-luciferase reporter, luminescence; host cell line lacks STAT1. inhibition, % at 5.5 µM. 0.89% of 190,000 active. AID 862;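 active means inhibition above the mean inhibition across all screened compounds plus 3 SD, cut at about 44% in these data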;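 further: 0% = DMSO only wells and 100% = 100 µM nifuroxazide control wells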
STAT1 act: increases IFN-gamma driven STAT1 reporter signal; 2.6% of 200,000 active; NIH 3T3 STAT1-luciferase reporter, luminescence; 100% = IFN-gamma alone, no compound; AID 932; activation (% of control), % at 5.5 µM;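 active means activation above the screen-wide mean activation plus 3 SD, cut at about 130% in these data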;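 further: raw ratio to IFN-gamma control signal so 100% means no change and 0% no light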
STAT1 inh: inhibitors of IFN-gamma induced STAT1 signaling | NIH 3T3 STAT1-luciferase reporter, luminescence | inhibition, % at 5.5 µM | 0.35% of 200,000 active | AID 920;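 active means inhibition above a set limit, the mean inhibition across all tested compounds plus 3 SD, cut at about 34% in these data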;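 further: 0% = IFN-gamma with DMSO and 100% = IFN-gamma with 300 µM nifuroxazide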
APP 5'UTR act: APP 5'UTR luciferase reporter activation. SH-SY5Y APP 5'UTR luciferase reporter, luminescence; zero percent = DMSO vehicle wells. activation, % at 2 µM. AID 1276. 1% of 190,000 active;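 active means activation above a set limit, based on mean plus 3 SD of controls, cut at about 140% in these data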
NF-kB neuron act: NF-kB expression increase, human neuronal cells. 1.6% of 190,000 active. fold change at 12.5 µM. NF-kB reporter expression; hits give high values. AID 1239; in the data active means fold change above about 3.3
STAT3 act: STAT3 signaling activation. 0.91% of 190,000 active. U3A cells, IL-6 STAT3-luciferase reporter, luminescence; 100% = signal with IL-6 EC80 alone. activation (% of control), % at 5.6 µM. AID 871;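 active means activation above the screen-wide mean of compound activation plus 3 SD, cut at about 130% in these data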;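 further: 0% = background luminescence of wells with medium and substrate only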
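Material: STAT1-lacking human U3A cells, STAT3 luciferase reporter | Benchmarks: IL-6-only wells as 100% reference | Probe or stimulus: IL-6 (33 ng/mL) | Timing: Compound 1 h, then IL-6 6 h at 37 °C | Detection: Luminescence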
STAT1 act conf: confirmation of STAT1 signaling activators; 97% of 1,200 active; activation (% of control), % at 5.7 µM; NIH 3T3 STAT1-luciferase reporter, IFN-gamma potentiation, luminescence; 100% = IFN-gamma EC80 alone, no compound; shares compounds with STAT1 act;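 active means activation above a set limit carried over from the earlier primary STAT1 screen, cut at about 140% in these data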;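 further: simple ratio to median IFN-gamma plus DMSO wells so 0% means no light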
NFkB act: activates NF-kappaB, counter-screen to STAT1 activators | 43% of 1,200 active | activation (% of control), % at 5.7 µM | AID 1306 | HEK293T NF-kB luciferase reporter, TNF-alpha stimulated, luminescence; 100% = TNF-alpha with vehicle only | shares compounds with STAT1 act;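 active means activation above the mean of solvent-only control wells plus 3 SD, set per campaign, cut at about 130% in these data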;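 further: TNF-alpha given at a submaximal dose yielding about 80% of full reporter signal; values are well signal over median control so 100% means no change and 0% no light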
STAT3 act STAT1c: human STAT3 activation in STAT1 activator counter-screen | shares compounds with STAT1 act | U3A cells STAT3-luciferase reporter, IL-6, luminescence; cells lack STAT1; 100 = IL-6 alone, no compound effect | activation (% of control), % at 5.7 µM | 46% of 1,200 active;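 active means activation above the solvent-only control well mean plus 3 SD, set per plate batch, cut at about 110% in these data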;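 further: 0% = no luminescence and 100% = median IL-6 plus DMSO wells; higher means more STAT3 reporter activation so hits are non-selective activators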
An asterisk follows results filed as active; x = not tested or not shown.

SMILES	STAT3 blocker	STAT1 act	STAT1 inh	APP 5'UTR act	NF-kB neuron act	STAT3 act	STAT1 act conf	NFkB act	STAT3 act STAT1c
COc1ccccc1/C=C/C(=O)Nc1ccc2c(c1)CCC2	-12	161*	-66	176*	7.8*	108	197*	147*	112*
Cc1ccc(CSC2=Nc3sccc3C3=NC(=O)CN23)cc1	-8	103	-3	14	1.4	112	x	x	x
S=C(Nc1ccccn1)c1ccccn1	17	153*	-58	71	20*	88	178*	124	112*
COc1cc(SC)ccc1C(=O)Nc1ccon1	18	120	-22	48	2.1	89	x	x	x
Cc1occc1C(=O)Nc1nnc(-c2cccs2)s1	-8	157*	-63	114	1.5	112	194*	131	112*
CC(=O)c1cccc(NC(=S)N2c3ccccc3CC2C)c1 (stereo not given)	34	100	0	12	0.8	77	x	x	x
O=C(Nc1ccc(N2CCOCC2)c(Cl)c1)c1cc2ccccc2o1	6	170*	-74	84	2.2	98	179*	128	94
Cc1cc(C(=O)CN2CCC(C)CC2)c(C)n1-c1ccc(F)cc1	-7	157*	-63	136*	0.74	106	164*	132	118*
Cc1ccsc1/C=N/NC(=O)Nc1ccccc1	14	172*	-80	147*	4*	97	192*	130	98
c1ccc(CCn2nnnc2CN2CCCc3ccccc32)cc1	-35	103	-4	34	1.6	128	x	x	x
CC(C)(C)C(=O)c1cnc(Nc2ccccc2Cl)s1	3	158*	-64	114	5.1*	97	204*	133	111*
O=C(NCC1CCCO1)C1CC(c2ccccc2Cl)=NO1 (stereo not given)	0	101	-2	0	1.5	100	x	x	x
CCOC(=O)c1cc(-c2ccccc2)sc1NC(=O)c1cc(OC)c(OC)c(OC)c1	-3	94	6	-8	0.64	101	x	x	x
COc1cc(SC)ccc1C(=O)Nc1ccc2c(c1)OCO2	9	153*	-57	170*	7.6*	93	250*	136*	106
O=C(CCl)N(c1ccc(Cl)cc1)c1c[nH]c2ccccc12	34	79	23	-18	1	75	x	x	x
COCCNC(=O)c1cc2cc(Cl)cc(Cl)c2oc1=O	-4	103	-4	-29	1.5	106	x	x	x
CC(=O)Nc1cccc(NC(=O)c2cc3ccccc3o2)c1	11	156*	-62	125	3.4*	93	178*	135*	109
Cc1ccsc1C(=O)Nc1ccccc1N1CCOCC1	3	103	-3	3	1.2	98	x	x	x
Nc1ccc(-c2nc3ccc([N+](=O)[O-])cc3[nH]2)cc1	5	182*	-92	72	7.1*	94	233*	147*	120*
O=C(/C=C/c1ccco1)Nc1ccc(N2CCCC2)cc1	-15	158*	-67	121	1.1	113	187*	139*	113*
Clc1ccc(-n2ncc3c(NCC4CCCO4)ncnc32)cc1 (stereo not given)	18	163*	-66	156*	3.4*	85	254*	133	110
Cc1ccc2c(c1)NC(=O)CC(c1ccccc1)=N2	7	126	-29	12	2	97	x	x	x
CC1=NN(C(=O)c2ccc(Cn3cc([N+](=O)[O-])cn3)cc2)C(O)(C(F)(F)F)C1 (stereo not given)	6	93	7	-8	1	97	x	x	x
Clc1ccc(/C=N/Nc2ncnc3ccccc23)cc1Cl	-26	158*	-63	x	4.9*	127	208*	151*	135*
Cc1ccccc1-c1nnc(SCC#N)o1	4	110	-12	2	1.2	99	x	x	x
SMILES	STAT3 blocker	STAT1 act	STAT1 inh	APP 5'UTR act	NF-kB neuron act	STAT3 act	STAT1 act conf	NFkB act	STAT3 act STAT1c
Cc1ccccc1/C=C1\CCCc2ccccc2C1=O	8	158*	-63	116	5.7*	92	195*	137*	110
COc1cc(SC)ccc1C(=O)Nc1ccc(C)cc1C	-2	153*	-60	116	4*	104	189*	131	106
CCOC(=O)c1sc(NC(=O)CSc2n[nH]c(CC(C)C)n2)nc1C	15	90	11	-6	1.1	90	x	x	x
CC(C)c1nc2sc3c(=O)n(N)cnc3c2c2c1COC(C)(C)C2	2	96	4	24	1.1	101	x	x	x
CC(=O)Nc1sc2c(c1-c1nc3ccccc3s1)CCN(C(C)C)C2	x	285*	-206	-70	2.7	x	202*	191*	202*
Cc1ccc(OCc2ccc(Br)cc2)c([N+](=O)[O-])n1	0	154*	-58	156*	3.8*	109	175*	141*	118*
Cc1ccnc(NC(=O)Nc2ccc(Br)cc2Cl)c1	12	168*	-75	165*	1.1	99	257*	120	104
O=c1[nH]cnc2ccsc12	-8	106	-7	-8	1.2	108	x	x	x
CCN1C/C(=C/c2ccc(OC)c(O)c2)C(=O)/C(=C/c2ccc(OC)c(O)c2)C1	4	335*	-254	-88	0.24	100	109	138*	97
Cn1c(O)c(C=Nc2ccc(Br)cc2)sc1=O	2	160*	-65	165*	1.9	100	189*	136*	99
Cc1ccc(NC(=O)Nc2ccc3c(c2)nc(C)n3C)cc1C	12	171*	-79	121	4.8*	100	194*	137*	103
CC(=O)Oc1cccc(N2C(=O)c3ccc(C(=O)O)cc3C2=O)c1	10	105	-6	0	1	93	x	x	x
O=C(c1ccncc1)N(c1ccc2oc3c(c2c1)CCCC3)S(=O)(=O)c1ccc(F)cc1	0	105	-6	6	0.87	101	x	x	x
O=C(Nc1cccnc1)c1cccnc1	1	97	1	6	0.93	103	x	x	x
COC(=O)c1ccccc1NC(=O)N1c2ccccc2Sc2ccccc21	-3	94	7	16	0.95	100	x	x	x
